Measured values taken from article PMC11588060 (Proceedings of the National Academy of Sciences of the …, 2024).
Counter-ions that a name gives are not always drawn. Like-named read-outs stand apart in the source and are kept apart here.

Assays:
SfnG [1] = settings: cited from earlier work
MsuE = target: T1, MsuE (Pseudomonas fluorescens, UniProt Q3K9A2); assay: Fluorometric equilibrium titration of MsuE with oxidized FMN; type: binding
T1 sequence (Q3K9A2 1-187): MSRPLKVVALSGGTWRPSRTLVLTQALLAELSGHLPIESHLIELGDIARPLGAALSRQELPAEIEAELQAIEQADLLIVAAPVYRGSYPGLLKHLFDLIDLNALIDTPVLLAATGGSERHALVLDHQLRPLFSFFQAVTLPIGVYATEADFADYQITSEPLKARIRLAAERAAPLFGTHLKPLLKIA
Summary of the method: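 Recombinant P. fluorescens enzyme titrated at equilibrium with oxidized FMN, binding followed by intrinsic protein fluorescence on a spectrofluorometer. FMN range: 0.2 µM to 400 µM for MsuC and MsuD, 0.033 µM to 260 µM for MsuE. The fit gave KD, total enzyme and R2. Values are ±SD from three assay replicates.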

SfnG [2] = target: T2, SfnG (Pseudomonas fluorescens, UniProt Q3KC85); assay: Surface plasmon resonance flavin binding assay, SfnG captured on NTA sensor chip
T2 sequence (Q3KC85 1-364): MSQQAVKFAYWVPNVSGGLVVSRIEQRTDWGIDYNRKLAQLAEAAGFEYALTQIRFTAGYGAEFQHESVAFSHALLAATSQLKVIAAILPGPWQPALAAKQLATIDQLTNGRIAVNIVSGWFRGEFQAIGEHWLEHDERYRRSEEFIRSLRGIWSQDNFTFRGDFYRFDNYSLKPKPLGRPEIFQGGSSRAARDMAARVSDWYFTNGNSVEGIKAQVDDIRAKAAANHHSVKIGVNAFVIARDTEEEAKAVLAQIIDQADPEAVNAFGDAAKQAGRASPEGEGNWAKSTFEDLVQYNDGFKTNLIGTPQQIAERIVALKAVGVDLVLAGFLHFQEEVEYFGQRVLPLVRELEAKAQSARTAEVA

SsuD = settings: read-out: KD for FMN binding; E. coli SsuD; cited from earlier work
SfnG [3] = target: T2, SfnG; assay: Mixed dialkylsulfone monooxygenation endpoint assay; type: biochemical; settings: 1 mM substrate, 8 µM SfnG, 1 µM MsuE, 500 µM NADH, 2 µM FMN, 30 °C, 80 min

C[S+](C)[O-] [DMSO]
SfnG activity against the compound (SfnG [1]): not active

Cc1cc2nc3c(=O)[nH]c(=O)nc-3n(C[C@H](O)[C@H](O)[C@H](O)COP(=O)(O)O)c2cc1C [FMN, riboflavin 5´-monophosphate sodium salt]
Kd (MsuE): 540 ± 60 nM
koff (SfnG [2]): 0.42 s⁻¹
fold decrease in KD by SPR with 1% (v/v) DMSO in the running buffer (SfnG [2]; FMN binding to SfnG, with 1% (v/v) DMSO versus without): 2.7 fold
koff (SfnG [2]; read-out: koff rate constant with DMSO2 in the running buffer): 0.00836 s⁻¹
Kd (SsuD): 10 µM

CCS(=O)(=O)CC [diethylsulfone]
product(s) of conversion by SfnG (1H NMR endpoint assay) (SfnG [3]): ethanesulfinate
